Here are results for nine compounds from ChEMBL document CHEMBL5126672, “Discovery of κ Opioid Receptor (KOR)-Selective d-Tetrapeptides with Improved In Vivo Antinociceptive Effect after Peripheral Administration” (ACS Med Chem Lett, 2022).

The structures appear in SMILES notation. pEC50, pKi: −log10 of the molar value. Calls of active or inactive are those of the source. The rule behind the calls is not given here. Square brackets hold non-standard residues; d marks the D form. Peptide text beside a SMILES is read from it. dNle = CCCC[C@@H](N)C(=O)O

For data set [1], the target named is T1, Kappa-type opioid receptor (Cavia porcellus, UniProt P41144). In words: Displacement of [3H]-HS665 from KOR in guinea pig brain membranes. The format is cell membranes, Membrane. In general terms: In a radioligand displacement assay an active substance lowers the binding of a labelled ligand.
The target in data set [2] is Kappa-type opioid receptor (Cavia porcellus) (UniProt P41144). The experiment in a line: (§1) Agonist activity at KOR in guinea pig brain membranes assessed as stimulation of [35S]GTPgammaS binding measured after 1 hr by liquid scintillation counting analysis. The class given is functional, cell membranes. The settings on record: Membrane, filed as agonist, DDE = dose-dependent effect.

Data set [3] has as its target T1, Kappa-type opioid receptor. The data set is described as §1. The class given is functional, cell membranes, Membrane.
Data set [4] deals with Mus musculus. The experiment in a line: Antinociceptive activity in CD-1 mouse assessed as maximum possible effect at 10 nmol, icv measured after 15 to 120 mins by tail-flick test. The class given is functional, organism-based. The settings on record: time 15-120 min. In short, it runs like this: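 Tail flick test in mice after intracerebroventricular injection of 10 nmol/mouse, with vehicle-treated and U50,488H control groups. Antinociception was expressed as maximum possible effect. N = 7 per group.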
On the technique in general: In hot-plate and tail-flick tests a longer latency is read as antinociception.

In data set [5] the test system is Mus musculus. In words: Antinociceptive activity in CD-1 mouse assessed as maximum possible effect at 20 umol/kg, iv measured after 15 to 120 mins by tail-flick test. The format is functional, organism-based. As to conditions: dose 20.0 µmol/kg, time 15-120 min. In short, it runs like this:
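Intravenous dosing at 20 μmol/kg in mice, followed by tail flick testing with antinociception expressed as maximum possible effect. Vehicle-treated animals served as controls. N = 8.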

The subject of data set [6] is Mus musculus. In words: Antinociceptive activity in formalin-induced CD-1 mouse model of nociception assessed as reduction in total time spent in paw licking during late phase at 100 nmol, sc pretreated for 15 mins followed by formalin challenge measured after 10 to 40 mins by formalin test. As to conditions: time 15-55 min. The class given is functional, organism-based. The gist of the method:
(§2)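 Subcutaneous injection into the mouse paw at 100 nmol/mouse, given 15 min before formalin challenge. Nociceptive behaviour was scored in the early and late phases against vehicle and U50,488H groups. Analysis used one-way ANOVA with Tukey's multiple comparisons test.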

Data set [7] relates to Mus musculus. The experiment in a line: Antinociceptive activity in formalin-induced CD-1 mouse model of nociception assessed as reduction in total time spent in paw licking during early phase at 100 nmol, sc pretreated for 15 mins followed by formalin challenge measured up to 10 mins by formalin test. The format is functional, organism-based. As to conditions: time 25.0 min. In short, it runs like this: as §2

The nature of data set [8]: AUC (infinity) in C57/BL6 mouse plasma at 13.9 mg/kg, iv administered via bolus by LC-MS/MS analysis. The format is ADME, organism-based. More on the design: time infinity, dose 13.9 mg/kg, route iv. In short, it runs like this:
(§3)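 Single intravenous bolus given to mice. Plasma concentrations were measured, and noncompartmental analysis gave Cmax, Tmax, t1/2 and AUC extrapolated to infinity. The calibration range was 10–1000 nM, with correlation coefficient >0.99 and the curve fit with 1/x2 weighting.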

Data set [9] is described as follows: Drug uptake in C57/BL6 mouse brain at 13.9 mg/kg, iv administered via bolus by LC-MS/MS analysis. The class given is ADME, organism-based. The settings on record: in vivo, BLD = below limit of detection. In short, it runs like this:
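Single intravenous bolus given to mice. Brain homogenates were analysed for drug exposure against a calibration curve spanning 10–1000 nM, fit with 1/x2 weighting.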

Data set [10] in a line: Cmax in C57/BL6 mouse plasma at 13.9 mg/kg, iv administered via bolus by LC-MS/MS analysis. The class given is ADME, organism-based. More on the design: dose 13.9 mg/kg, route iv. The gist of the method: as §3
A short description of data set [11]: Tmax in C57/BL6 mouse plasma at 13.9 mg/kg, iv administered via bolus by LC-MS/MS analysis. The format is ADME, organism-based. In short, it runs like this:
as §3

Data set [12] is described as follows: Half life in C57/BL6 mouse plasma at 13.9 mg/kg, iv administered via bolus by LC-MS/MS analysis. The format is ADME, organism-based. The gist of the method: as §3

T1 sequence (P41144 whole entry): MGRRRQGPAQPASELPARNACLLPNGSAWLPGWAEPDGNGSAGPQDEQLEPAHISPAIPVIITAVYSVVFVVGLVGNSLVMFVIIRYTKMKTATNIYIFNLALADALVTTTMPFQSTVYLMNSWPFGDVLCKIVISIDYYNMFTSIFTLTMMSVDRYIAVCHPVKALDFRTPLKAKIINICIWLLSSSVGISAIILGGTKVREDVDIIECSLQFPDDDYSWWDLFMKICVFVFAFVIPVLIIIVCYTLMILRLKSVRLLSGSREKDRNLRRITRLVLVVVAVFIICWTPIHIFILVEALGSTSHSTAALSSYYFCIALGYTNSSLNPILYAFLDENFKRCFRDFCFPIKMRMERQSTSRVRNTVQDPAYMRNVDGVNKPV
Sequence of Kappa-type opioid receptor (Cavia porcellus) (P41144 whole entry): as above

Compound `CCCC[C@@H](NC(=O)[C@@H](Cc1ccccc1)NC(=O)[C@H](N)Cc1c[nH]c2ccccc12)C(=O)N[C@H](CCCNC(=N)N)C(N)=O` showed a negative logarithm of the Ki (pKi) in data set [1] of 8.51. Also, the Activity result in data set [2] was “Dde”. Also, in data set [3], the negative logarithm of the EC50 (pEC50) is 8.29.

For `CCCC[C@@H](NC(=O)[C@@H](Cc1ccccc1)NC(=O)[C@H](N)Cc1cccc(F)c1)C(=O)N[C@H](CCCNC(=N)N)C(N)=O`, the result in the data set on Mus musculus [4], in the data set with Mus musculus [5], with Mus musculus [6] and with Mus musculus [7] was Active. In data set [1], the negative-log Ki (pKi) is 8.89. Also, the Activity entry in data set [2] is “Dde”. Moreover, the pEC50 in [3] is 7.65.

`CCCC[C@@H](NC(=O)[C@@H](Cc1ccccc1)NC(=O)[C@H](N)Cc1ccccc1)C(=O)N[C@H](CCCNC(=N)N)C(N)=O` (H-[dF][dF][dNle][dR]-NH2): the total exposure AUC(0-inf) in [8] is 0.0364 µM·h. Moreover, the outcome with Mus musculus [4] was Active. The Drug uptake result in data set [9] was “Bld”. In addition, in [10], the peak concentration (Cmax) is 93 nM. Moreover, in data set [1], the negative logarithm of the Ki (pKi) is 8.63. For the same compound, the Tmax in data set [11] is 5 min. Besides, the negative-log EC50 (pEC50) in [3] is 7.58. In data set [12], this compound showed a half-life of 12.7 min.

In data set [1], `CCCC[C@@H](NC(=O)[C@@H](Cc1ccccc1)NC(=O)[C@H](N)Cc1ccc(O)cc1)C(=O)N[C@H](CCCNC(=N)N)C(N)=O` gave a negative logarithm of the Ki (pKi) of 8.95. Besides, in data set [2], the Activity result was “Dde”. Besides, in [3], the negative-log EC50 (pEC50) is 5.02.

Regarding `CCCC[C@@H](NC(=O)[C@H]1Cc2ccccc2CN1C(=O)[C@H](N)Cc1ccccc1)C(=O)N[C@H](CCCNC(=N)N)C(N)=O`, the pKi in data set [1] was 8.44. Moreover, the pEC50 in data set [3] was 8.10.

`CCCC[C@@H](NC(=O)[C@@H](Cc1ccc(F)cc1)NC(=O)[C@H](N)Cc1ccccc1)C(=O)N[C@H](CCCNC(=N)N)C(N)=O`: the total exposure AUC(0-inf) in data set [8] is 0.0842 µM·h. In addition, the outcome in the data set on Mus musculus [4], in the data set on Mus musculus [5], with Mus musculus [6] and in the data set on Mus musculus [7] was Active. Moreover, in data set [9], the Drug uptake entry is “Bld”. Further, the Cmax in [10] stood at 109 nM. The negative logarithm of the Ki (pKi) in data set [1] was 9.04. Moreover, the Tmax in [11] was 15 min. Further, the negative-log EC50 (pEC50) in [3] is 6.02. This compound yielded a half-life in data set [12] of 20.6 min.

For the compound `Oc1cccc(CCN(CCc2ccccc2)CC2CCC2)c1`, the pKi in [1] was 8.72.

As for `CCCC[C@@H](NC(=O)[C@@H](Cc1ccccc1)NC(=O)[C@H](N)Cc1ccccc1F)C(=O)N[C@H](CCCNC(=N)N)C(N)=O`, the result in the data set on Mus musculus [4], with Mus musculus [6] and with Mus musculus [7] was Active. In data set [1], this compound gave a pKi of 8.36. Further, the pEC50 in data set [3] is 5.87.

Take `CCCC[C@@H](NC(=O)[C@@H](Cc1cccc(F)c1)NC(=O)[C@H](N)Cc1ccccc1)C(=O)N[C@H](CCCNC(=N)N)C(N)=O`: the result with Mus musculus [4], in the data set with Mus musculus [6] and with Mus musculus [7] was Active. Moreover, in data set [1], the pKi was 8.52. Moreover, the Activity result in data set [2] is “Dde”. Besides, in data set [3], the pEC50 was 5.73.

As a reminder, the pKi is the Ki on a negative log10 scale, so that one unit is a factor of ten. Broadly, the pEC50 is −log10 of the EC50, conventionally taken in molar units. The term AUC(0-inf) denotes total exposure, with the tail of the curve extrapolated. One may read the Cmax as the maximum level reached in the sampled fluid or tissue. By Tmax is commonly meant the time at which the peak concentration occurs. For orientation: half-life means the time in which the quantity being followed falls by half. Low readings indicate fast loss, high ones slow loss.
